Experimental data: ChEMBL document CHEMBL1165965, “Synthesis and structure-activity relationships of 1,2,3,4-tetrahydropyrido[2,3-b]pyrazines as potent and selective inhibitors of the anaplastic lymphoma kinase” (Bioorg Med Chem, 2010)

Tests used:
[1] = target: T1, Ephrin type-B receptor 6 (Homo sapiens) (UniProt O15197); test: Inhibition of EPHB6 at 1 uM
T1 sequence (whole entry): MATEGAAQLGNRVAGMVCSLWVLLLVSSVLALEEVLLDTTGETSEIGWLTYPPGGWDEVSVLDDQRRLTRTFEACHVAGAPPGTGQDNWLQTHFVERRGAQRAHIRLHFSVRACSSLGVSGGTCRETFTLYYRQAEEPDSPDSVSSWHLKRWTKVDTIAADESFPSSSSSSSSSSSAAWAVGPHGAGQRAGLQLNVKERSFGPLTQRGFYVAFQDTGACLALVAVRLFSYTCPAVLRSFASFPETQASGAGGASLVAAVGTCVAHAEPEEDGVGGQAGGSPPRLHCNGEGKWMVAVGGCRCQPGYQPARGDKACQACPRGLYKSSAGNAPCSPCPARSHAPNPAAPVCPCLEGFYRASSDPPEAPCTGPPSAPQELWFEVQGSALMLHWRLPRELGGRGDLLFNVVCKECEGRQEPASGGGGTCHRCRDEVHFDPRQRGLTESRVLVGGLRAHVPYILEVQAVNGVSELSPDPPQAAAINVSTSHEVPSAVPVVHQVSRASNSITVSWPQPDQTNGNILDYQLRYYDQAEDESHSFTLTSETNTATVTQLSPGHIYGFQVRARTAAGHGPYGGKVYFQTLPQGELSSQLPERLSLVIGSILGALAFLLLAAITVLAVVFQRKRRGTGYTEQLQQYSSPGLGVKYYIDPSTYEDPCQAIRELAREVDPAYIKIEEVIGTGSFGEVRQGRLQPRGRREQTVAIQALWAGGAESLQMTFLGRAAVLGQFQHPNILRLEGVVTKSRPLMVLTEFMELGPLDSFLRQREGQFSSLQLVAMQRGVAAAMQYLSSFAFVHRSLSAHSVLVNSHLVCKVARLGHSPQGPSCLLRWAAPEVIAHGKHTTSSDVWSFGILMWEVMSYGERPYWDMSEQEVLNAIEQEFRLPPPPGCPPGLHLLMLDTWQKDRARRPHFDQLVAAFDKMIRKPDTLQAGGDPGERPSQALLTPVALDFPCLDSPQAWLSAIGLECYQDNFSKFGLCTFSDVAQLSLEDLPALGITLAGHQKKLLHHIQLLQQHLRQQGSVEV

[2] = target: cAMP-dependent protein kinase catalytic subunit beta (Homo sapiens) (UniProt P22694); test: Inhibition of PKAC-beta at 1 uM
[3] = target: T2, Interleukin-1 receptor-associated kinase 3 (Homo sapiens) (UniProt Q9Y616); test: Inhibition of IRAK3 at 1 uM
T2 sequence (whole entry): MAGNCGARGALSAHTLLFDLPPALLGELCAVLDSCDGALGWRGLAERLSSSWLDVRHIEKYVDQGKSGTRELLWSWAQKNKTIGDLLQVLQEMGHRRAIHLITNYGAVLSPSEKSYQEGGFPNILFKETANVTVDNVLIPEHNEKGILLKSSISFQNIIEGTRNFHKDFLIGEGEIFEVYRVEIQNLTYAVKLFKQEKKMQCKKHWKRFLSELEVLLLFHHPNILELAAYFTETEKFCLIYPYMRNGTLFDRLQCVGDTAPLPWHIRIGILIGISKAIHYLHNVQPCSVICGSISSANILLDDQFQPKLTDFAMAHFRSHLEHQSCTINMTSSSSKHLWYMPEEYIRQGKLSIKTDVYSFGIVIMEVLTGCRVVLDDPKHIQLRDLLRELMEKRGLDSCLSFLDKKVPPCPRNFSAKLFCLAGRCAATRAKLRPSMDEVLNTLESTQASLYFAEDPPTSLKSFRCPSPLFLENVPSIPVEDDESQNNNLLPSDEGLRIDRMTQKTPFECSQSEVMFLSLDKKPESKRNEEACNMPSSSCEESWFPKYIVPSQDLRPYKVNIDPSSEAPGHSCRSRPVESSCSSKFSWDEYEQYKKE
How it was run: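 Single-concentration screen on the Ambit KINOMEscan platform, run against a panel of 250–400 kinases. Per-kinase inhibition was also summarized as S(90), the fraction of kinases inhibited by more than 90%.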

[4] = target: T3, Mitogen-activated protein kinase kinase kinase 2 (Homo sapiens) (UniProt Q9Y2U5); test: Inhibition of MAP3K2 at 1 uM
T3 sequence (whole entry): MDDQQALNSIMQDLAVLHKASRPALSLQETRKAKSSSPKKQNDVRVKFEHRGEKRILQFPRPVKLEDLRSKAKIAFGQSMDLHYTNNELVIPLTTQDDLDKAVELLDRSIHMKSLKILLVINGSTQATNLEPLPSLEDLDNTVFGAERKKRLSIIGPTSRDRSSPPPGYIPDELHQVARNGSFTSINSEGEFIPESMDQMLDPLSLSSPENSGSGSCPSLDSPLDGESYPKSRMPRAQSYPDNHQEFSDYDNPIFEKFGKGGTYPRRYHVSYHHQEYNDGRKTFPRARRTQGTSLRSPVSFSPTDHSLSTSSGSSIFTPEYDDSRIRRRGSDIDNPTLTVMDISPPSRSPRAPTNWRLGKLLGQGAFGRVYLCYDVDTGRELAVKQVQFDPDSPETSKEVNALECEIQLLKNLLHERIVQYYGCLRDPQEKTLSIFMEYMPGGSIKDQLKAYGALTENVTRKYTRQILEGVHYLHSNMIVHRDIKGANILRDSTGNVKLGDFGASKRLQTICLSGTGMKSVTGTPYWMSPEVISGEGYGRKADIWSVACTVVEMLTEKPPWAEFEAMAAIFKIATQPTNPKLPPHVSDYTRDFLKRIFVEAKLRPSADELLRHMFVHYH

[5] = target: G protein-coupled receptor kinase 4 (Homo sapiens) (UniProt P32298); test: Inhibition of GRK4 at 1 uM
Chain of G protein-coupled receptor kinase 4 (Homo sapiens) (P32298 whole entry, looked up, canonical isoform): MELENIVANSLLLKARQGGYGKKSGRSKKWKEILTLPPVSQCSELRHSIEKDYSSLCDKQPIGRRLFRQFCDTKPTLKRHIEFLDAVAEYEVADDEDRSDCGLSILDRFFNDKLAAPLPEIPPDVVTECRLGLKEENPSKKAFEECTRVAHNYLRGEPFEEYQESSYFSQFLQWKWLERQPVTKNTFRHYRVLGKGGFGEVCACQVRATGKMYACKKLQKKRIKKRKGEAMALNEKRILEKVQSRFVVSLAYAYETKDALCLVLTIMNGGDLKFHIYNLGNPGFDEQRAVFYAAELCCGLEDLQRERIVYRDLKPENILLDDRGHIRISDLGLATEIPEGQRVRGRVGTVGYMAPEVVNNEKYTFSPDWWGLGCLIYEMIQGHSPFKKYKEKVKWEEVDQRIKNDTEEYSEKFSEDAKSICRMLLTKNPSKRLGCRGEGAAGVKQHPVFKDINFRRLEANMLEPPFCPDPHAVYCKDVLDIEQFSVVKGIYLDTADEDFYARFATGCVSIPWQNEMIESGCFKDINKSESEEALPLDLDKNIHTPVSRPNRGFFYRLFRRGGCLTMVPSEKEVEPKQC

[6] = test system: Phosphatidylinositol 4,5-bisphosphate 3-kinase catalytic subunit alpha isoform (Homo sapiens), P42336 [E542K]; test: Inhibition of PIK3CA E542K mutant at 1 uM
Chain of Phosphatidylinositol 4,5-bisphosphate 3-kinase catalytic subunit alpha isoform (Homo sapiens), P42336 [E542K] (P42336 whole entry E542K, canonical isoform): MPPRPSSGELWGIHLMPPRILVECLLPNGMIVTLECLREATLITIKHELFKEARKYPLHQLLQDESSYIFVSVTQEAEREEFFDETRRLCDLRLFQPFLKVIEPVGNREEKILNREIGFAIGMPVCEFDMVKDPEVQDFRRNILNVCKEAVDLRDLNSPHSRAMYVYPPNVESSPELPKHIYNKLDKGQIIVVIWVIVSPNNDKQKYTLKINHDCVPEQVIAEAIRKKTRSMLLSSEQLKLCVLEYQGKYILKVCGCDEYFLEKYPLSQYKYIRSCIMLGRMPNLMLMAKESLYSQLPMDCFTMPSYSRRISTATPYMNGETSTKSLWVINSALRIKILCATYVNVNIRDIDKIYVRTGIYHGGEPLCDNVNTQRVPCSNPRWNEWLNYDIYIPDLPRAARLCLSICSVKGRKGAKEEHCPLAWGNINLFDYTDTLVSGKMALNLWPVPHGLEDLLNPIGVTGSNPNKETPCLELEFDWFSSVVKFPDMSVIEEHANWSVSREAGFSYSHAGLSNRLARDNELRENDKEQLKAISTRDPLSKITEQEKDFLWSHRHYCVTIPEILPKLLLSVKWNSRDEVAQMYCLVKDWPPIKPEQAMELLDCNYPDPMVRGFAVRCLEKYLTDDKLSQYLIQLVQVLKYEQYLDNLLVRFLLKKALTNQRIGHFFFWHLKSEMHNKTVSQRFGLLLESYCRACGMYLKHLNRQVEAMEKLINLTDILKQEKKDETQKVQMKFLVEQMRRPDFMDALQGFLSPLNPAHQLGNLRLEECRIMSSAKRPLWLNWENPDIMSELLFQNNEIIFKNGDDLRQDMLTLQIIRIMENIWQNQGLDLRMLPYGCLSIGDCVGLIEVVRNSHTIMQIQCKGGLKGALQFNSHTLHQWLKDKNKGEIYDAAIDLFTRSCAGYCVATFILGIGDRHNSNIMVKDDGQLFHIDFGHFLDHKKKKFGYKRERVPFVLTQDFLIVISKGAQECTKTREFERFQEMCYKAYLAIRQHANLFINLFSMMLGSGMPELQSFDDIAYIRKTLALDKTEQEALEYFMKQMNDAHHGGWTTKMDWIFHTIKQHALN

[7] = target: Serine/threonine-protein kinase 16 (Homo sapiens) (UniProt O75716); test: Inhibition of STK16 at 1 uM
Chain of Serine/threonine-protein kinase 16 (Homo sapiens) (O75716 whole entry): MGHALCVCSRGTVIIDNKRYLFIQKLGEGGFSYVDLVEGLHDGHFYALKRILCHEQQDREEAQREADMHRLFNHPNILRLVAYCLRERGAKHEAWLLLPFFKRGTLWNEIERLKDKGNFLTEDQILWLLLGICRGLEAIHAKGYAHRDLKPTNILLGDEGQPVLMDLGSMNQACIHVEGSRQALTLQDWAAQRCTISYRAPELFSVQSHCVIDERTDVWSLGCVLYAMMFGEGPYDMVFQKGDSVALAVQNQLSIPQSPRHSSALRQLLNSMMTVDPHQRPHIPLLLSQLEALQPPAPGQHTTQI

Structure (SMILES) | inhibition [1] [%] | inhibition [2] [%] | inhibition [3] [%] | inhibition [4] [%] | inhibition [5] [%] | inhibition [6] [%] | inhibition [7] [%]
CC(=O)N1CCN(c2cc(-c3cnc4c(c3)N(Cc3cc(Cl)ccc3C(F)(F)F)CCN4)ccn2)CC1 | 92 | < 50 | < 50 | 81 | < 50 | < 50 | < 50
O=C(O)c1ccc(-c2cnc3c(c2)N(Cc2cc(Cl)ccc2C(F)(F)F)CCN3)cc1 | – | < 50 | < 50 | – | – | – | < 50
CN1CCN(c2ccc(-c3cnc4c(c3)N(Cc3cc(F)ccc3F)CCN4)cn2)CC1 | 68 | < 50 | < 50 | < 50 | < 50 | < 50 | < 50
CN1CCN(c2ccc(-c3cnc4c(c3)N(Cc3c(F)ccc(F)c3Cl)CCN4)cn2)CC1 | 95 | < 50 | < 50 | < 50 | < 50 | < 50 | < 50
FC(F)(F)c1ccc(Cl)cc1CN1CCNc2ncc(-c3ccnc(N4CCNCC4)c3)cc21 | 97 | < 50 | 74 | 93 | < 50 | < 50 | < 50
O=C(c1ccc(-c2cnc3c(c2)N(Cc2cc(Cl)ccc2C(F)(F)F)CCN3)cc1)N1CCC(N2CCCC2)CC1 | – | < 50 | < 50 | – | – | – | < 50

Results, then the compound that gave them:

inhibition [1] [%] | inhibition [2] [%] | inhibition [3] [%] | inhibition [4] [%] | inhibition [5] [%] | inhibition [6] [%] | inhibition [7] [%] | Structure (SMILES)
– | < 50 | < 50 | – | – | – | < 50 | O=C(c1ccc(-c2cnc3c(c2)N(Cc2cc(Cl)ccc2C(F)(F)F)CCN3)cc1)N1CCCCC1
89 | < 50 | < 50 | 74 | < 50 | < 50 | < 50 | CN1CCN(c2ccc(-c3cnc4c(c3)N(Cc3cc(Cl)ccc3C(F)(F)F)CCN4)cn2)CC1
76 | < 50 | < 50 | < 50 | < 50 | < 50 | < 50 | CN1CCN(c2ccc(-c3cnc4c(c3)N(Cc3cc(Cl)ccc3Cl)CCN4)cn2)CC1
– | < 50 | < 50 | – | – | – | < 50 | COC1CCN(C(=O)c2ccc(-c3cnc4c(c3)N(Cc3cc(Cl)ccc3C(F)(F)F)CCN4)cc2)CC1
